Source: ChEMBL document CHEMBL5724801, “EUbOPEN Chemogenomics Library - Multiplex” (2024)
Values joined by “and” are separate entries in the source; they are usually repeats but may differ in a detail not shown here. Equal entries are not always repeated.

Assays:
Fibroblast = assay: Multiplex assay against human fibroblast; format: toxicity, cell-based
Procedure, shortened: (§1)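 Phenotypes for tubulin, mitochondrial mass and membrane permeability are expressed as per cents of healthy-nucleus cells. Cells were stained live at seeding with Hoechst33342, BioTracker Green Microtubule Cytoskeleton Dye, MitoTracker Red and Annexin V Alexa Fluor 680, then imaged after compound addition on a CQ1 microscope at 37°C and 5% CO2. Machine-learning gating in CellPathfinder separated Hoechst high-intensity objects from normal cells, divided normal cells by nuclear state (healthy, pyknosed, fragmented) and divided pyknosed cells into mitotic or apoptotic.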

HEK-293T = assay: Multiplex assay against HEK293T; format: toxicity, cell-based; conditions: human; procedure, shortened: as §1
[1] = 24 h, 10 µM, compound concentration 10 uM
[2] = 48 h, 1 µM, compound concentration 1 uM
[3] = 48 h, 10 µM, compound concentration 10 uM
[4] = 12 h, 1 µM, compound concentration 1 uM
[5] = 12 h, 10 µM, compound concentration 10 uM
[6] = 24 h, 1 µM, compound concentration 1 uM

N[C@](CC1c2ccccc2Oc2ccccc21)(C(=O)O)[C@H]1C[C@@H]1C(=O)O
Population Apoptotic (%) (Fibroblast; [1]): 57% and 35%
Population Fragmented Nuclei (%) (Fibroblast; [1]): 10% and 18%
Population Healthy Nuclei (%) (Fibroblast; [1]): 68% and 66%
Population Hoechst High Intensity Objects (%) (Fibroblast; [1]): 1% and 2%
Population Membrane Permeable-Phenotype (%) (Fibroblast; [1]): 1%
Population Mitochondria Different-Phenotype (%) (Fibroblast; [1]): 3% and 4%
Population Mitotic Cells (%) (Fibroblast; [1]): 42% and 64%
Population Normal (%) (Fibroblast; [1]): 98% and 97%
Population Pyknosed Nuclei (%) (Fibroblast; [1]): 20% and 15%
Population Tubulin-Different-Phenotype (%) (Fibroblast; [1]): 30% and 34%
Total Cell Count (Fibroblast; [1]): 193 and 113
Population Apoptotic (%) (Fibroblast; [2]): 62% and 23%
Population Fragmented Nuclei (%) (Fibroblast; [2]): 17% and 36%
Population Healthy Nuclei (%) (Fibroblast; [2]): 68% and 48%
Population Hoechst High Intensity Objects (%) (Fibroblast; [2]): 2% and 8%
Population Membrane Permeable-Phenotype (%) (Fibroblast; [2]): 0% and 9%
Population Mitochondria Different-Phenotype (%) (Fibroblast; [2]): 2% and 5%
Population Mitotic Cells (%) (Fibroblast; [2]): 37% and 76%
Population Normal (%) (Fibroblast; [2]): 97% and 91%
Population Pyknosed Nuclei (%) (Fibroblast; [2]): 14%
Population Tubulin-Different-Phenotype (%) (Fibroblast; [2]): 26% and 65%
Total Cell Count (Fibroblast; [2]): 189 and 125
Population Apoptotic (%) (Fibroblast; [3]): 45% and 27%
Population Fragmented Nuclei (%) (Fibroblast; [3]): 14% and 27%
Population Healthy Nuclei (%) (Fibroblast; [3]): 68% and 63%
Population Hoechst High Intensity Objects (%) (Fibroblast; [3]): 5% and 3%
Population Membrane Permeable-Phenotype (%) (Fibroblast; [3]): 1% and 2%
Population Mitochondria Different-Phenotype (%) (Fibroblast; [3]): 2%
Population Mitotic Cells (%) (Fibroblast; [3]): 54% and 72%
Population Normal (%) (Fibroblast; [3]): 94% and 96%
Population Pyknosed Nuclei (%) (Fibroblast; [3]): 16% and 9%
Population Tubulin-Different-Phenotype (%) (Fibroblast; [3]): 32% and 28%
Total Cell Count (Fibroblast; [3]): 198 and 115
Population Apoptotic (%) (HEK-293T; [4]): 38% and 54%
Population Fragmented Nuclei (%) (HEK-293T; [4]): 6% and 7%
Population Healthy Nuclei (%) (HEK-293T; [4]): 83% and 79%
Population Hoechst High Intensity Objects (%) (HEK-293T; [4]): 7% and 5%
Population Membrane Permeable-Phenotype (%) (HEK-293T; [4]): 0%
Population Mitochondria Different-Phenotype (%) (HEK-293T; [4]): 43% and 58%
Population Mitotic Cells (%) (HEK-293T; [4]): 61% and 45%
Population Normal (%) (HEK-293T; [4]): 92% and 94%
Population Pyknosed Nuclei (%) (HEK-293T; [4]): 10% and 12%
Population Tubulin-Different-Phenotype (%) (HEK-293T; [4]): 27% and 25%
Total Cell Count (HEK-293T; [4]): 447 and 270
Population Apoptotic (%) (HEK-293T; [5]): 32%
Population Fragmented Nuclei (%) (HEK-293T; [5]): 9% and 4%
Population Healthy Nuclei (%) (HEK-293T; [5]): 78% and 81%
Population Hoechst High Intensity Objects (%) (HEK-293T; [5]): 8% and 7%
Population Membrane Permeable-Phenotype (%) (HEK-293T; [5]): 0%
Population Mitochondria Different-Phenotype (%) (HEK-293T; [5]): 40% and 66%
Population Mitotic Cells (%) (HEK-293T; [5]): 67%
Population Normal (%) (HEK-293T; [5]): 91% and 92%
Population Pyknosed Nuclei (%) (HEK-293T; [5]): 12% and 13%
Population Tubulin-Different-Phenotype (%) (HEK-293T; [5]): 23% and 31%
Total Cell Count (HEK-293T; [5]): 381 and 382
Population Apoptotic (%) (HEK-293T; [6]): 21% and 38%
Population Fragmented Nuclei (%) (HEK-293T; [6]): 8% and 9%
Population Healthy Nuclei (%) (HEK-293T; [6]): 81% and 84%
Population Hoechst High Intensity Objects (%) (HEK-293T; [6]): 3% and 5%
Population Membrane Permeable-Phenotype (%) (HEK-293T; [6]): 1% and 0%
Population Mitochondria Different-Phenotype (%) (HEK-293T; [6]): 24% and 30%
Population Mitotic Cells (%) (HEK-293T; [6]): 78% and 61%
Population Normal (%) (HEK-293T; [6]): 96% and 94%
Population Pyknosed Nuclei (%) (HEK-293T; [6]): 10% and 6%
Population Tubulin-Different-Phenotype (%) (HEK-293T; [6]): 15% and 16%
Total Cell Count (HEK-293T; [6]): 629 and 368
Population Apoptotic (%) (HEK-293T; [1]): 29% and 40%
Population Fragmented Nuclei (%) (HEK-293T; [1]): 10% and 6%
Population Healthy Nuclei (%) (HEK-293T; [1]): 79% and 82%
Population Hoechst High Intensity Objects (%) (HEK-293T; [1]): 5%
Population Membrane Permeable-Phenotype (%) (HEK-293T; [1]): 0%
Population Mitochondria Different-Phenotype (%) (HEK-293T; [1]): 30% and 41%
Population Mitotic Cells (%) (HEK-293T; [1]): 70% and 59%
Population Normal (%) (HEK-293T; [1]): 94%
Population Pyknosed Nuclei (%) (HEK-293T; [1]): 10% and 11%
Population Tubulin-Different-Phenotype (%) (HEK-293T; [1]): 17% and 16%
Total Cell Count (HEK-293T; [1]): 510 and 471
Population Apoptotic (%) (HEK-293T; [2]): 12% and 17%
Population Fragmented Nuclei (%) (HEK-293T; [2]): 11% and 12%
Population Healthy Nuclei (%) (HEK-293T; [2]): 80% and 81%
Population Hoechst High Intensity Objects (%) (HEK-293T; [2]): 2% and 1%
Population Membrane Permeable-Phenotype (%) (HEK-293T; [2]): 2% and 0%
Population Mitochondria Different-Phenotype (%) (HEK-293T; [2]): 15% and 17%
Population Mitotic Cells (%) (HEK-293T; [2]): 87% and 82%
Population Normal (%) (HEK-293T; [2]): 97% and 98%
Population Pyknosed Nuclei (%) (HEK-293T; [2]): 7% and 6%
Population Tubulin-Different-Phenotype (%) (HEK-293T; [2]): 13% and 10%
Total Cell Count (HEK-293T; [2]): 1040 and 654
Population Apoptotic (%) (HEK-293T; [3]): 28% and 42%
Population Fragmented Nuclei (%) (HEK-293T; [3]): 13%
Population Healthy Nuclei (%) (HEK-293T; [3]): 78% and 80%
Population Hoechst High Intensity Objects (%) (HEK-293T; [3]): 2% and 4%
Population Membrane Permeable-Phenotype (%) (HEK-293T; [3]): 0%
Population Mitochondria Different-Phenotype (%) (HEK-293T; [3]): 17% and 25%
Population Mitotic Cells (%) (HEK-293T; [3]): 71% and 57%
Population Normal (%) (HEK-293T; [3]): 97% and 95%
Population Pyknosed Nuclei (%) (HEK-293T; [3]): 8% and 6%
Population Tubulin-Different-Phenotype (%) (HEK-293T; [3]): 8% and 12%
Total Cell Count (HEK-293T; [3]): 789 and 687
